Screening results as filed in PubChem BioAssay.
Rows were chosen to be rich in hits. Some 4.1% of all compounds tested hit in one or more screens of this group.
KCNQ1 pot: potentiates or activates the human KCNQ1 potassium channel. CHO-K1 KCNQ1, thallium flux FluxOR fluorescence; hits give high values. P51787. B-score at 10 µM. AID 2648. 310,000 tested, 0.35% active;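 active = fluorescence ratio B-score, a plate-corrected score, at least three library SD, with initial intensity B-score within 5 SD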
Target sequence (P51787 whole entry, looked up): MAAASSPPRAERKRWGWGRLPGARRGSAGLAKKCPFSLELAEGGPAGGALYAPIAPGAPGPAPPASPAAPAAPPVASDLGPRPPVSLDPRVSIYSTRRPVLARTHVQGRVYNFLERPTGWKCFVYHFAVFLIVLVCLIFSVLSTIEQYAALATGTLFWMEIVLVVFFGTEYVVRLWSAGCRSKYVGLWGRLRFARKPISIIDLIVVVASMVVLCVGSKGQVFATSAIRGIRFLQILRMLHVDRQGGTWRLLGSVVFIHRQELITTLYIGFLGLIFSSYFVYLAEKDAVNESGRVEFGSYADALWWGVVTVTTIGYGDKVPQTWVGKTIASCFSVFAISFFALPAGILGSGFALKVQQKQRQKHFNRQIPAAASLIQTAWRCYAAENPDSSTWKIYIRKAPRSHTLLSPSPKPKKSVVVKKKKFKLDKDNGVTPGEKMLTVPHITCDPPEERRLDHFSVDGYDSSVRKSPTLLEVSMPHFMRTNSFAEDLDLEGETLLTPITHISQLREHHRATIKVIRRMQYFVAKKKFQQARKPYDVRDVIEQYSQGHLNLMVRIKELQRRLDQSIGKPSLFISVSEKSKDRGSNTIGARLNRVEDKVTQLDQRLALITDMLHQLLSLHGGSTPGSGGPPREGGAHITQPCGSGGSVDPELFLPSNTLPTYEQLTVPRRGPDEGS
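assay system = CHO-K1 cells stably expressing KCNQ1 | medium = assay buffer, equal DMSO in all wells | timing = 37 °C overnight plating, 90-min dark dye load, 20-min compound pretreatment | measured by = kinetic FluxOR thallium fluorescence, 10-s 1-Hz baseline, 110-s post-stimulus read | measure = fluorescence change relative to baseline, converted to B score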
KCNK3 inh: human KCNK3 channel inhibition, primary screen | O14649 | B-score at 10 µM | 340,000 tested, 0.84% active | AID 602410 | CHO-KCNK3 thallium flux, FluxOR fluorescence; hits give low values;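 active = B-score under library mean minus 4 SD, starting fluorescence ratio at most library mean plus 5 SD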;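 also: more negative B-score means stronger inhibition of thallium flux through KCNK3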
KCC2 mod: modulators of human KCC2 chloride dependent transport | Q9H2X9 | KCC2 cells, thallium flux FluoZin-2 fluorescence | B-score of Tl+ flux slope (higher = more flux/activation; lower = inhibition) at 10 µM | 190,000 tested, 2.2% active;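 active = thallium flux slope and its plate-corrected score both differing from the plate sample mean at a set confidence after two filtering rounds, in either direction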;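 also: slope of fluorescence scaled to starting intensity during 10 to 20 s after thallium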
hERG protect: hERG (human) protection from proarrhythmic block; 310,000 tested, 0.51% active; AID 1511; CHO-hERG, FluxOR thallium flux, dofetilide IC70 present; activation (rescue from dofetilide block), less the hit threshold, % at 10 µM; Q12809;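 active = activation above the mean of controls blocked by dofetilide plus 5 SD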;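 also: thallium influx through hERG after potassium depolarization seen as dye fluorescence rise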
KCNK9 inh: blocks the human KCNK9 two-pore domain potassium channel. 310,000 tested, 1.2% active. AID 488922. HEK293 KCNK9, FluxOR thallium flux fluorescence; hits give low values. B-score at 10 µM;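 active = ratio B-score over 3 SD below the library mean, with starting fluorescence within 5 SD of its mean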;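 also: negative B-score means less thallium flux so channel inhibition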
KCNQ1 block: blocks the human KCNQ1 potassium channel; CHO-K1 KCNQ1, FluxOR thallium flux fluorescence; hits give high values; B-score at 10 µM; 310,000 tested, 1.3% active; AID 2642;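 active = compounds whose thallium flux B-score, printed positive for inhibition, exceeds three library SD while starting fluorescence stays within three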;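 also: channel opened by potassium depolarization with thallium stimulus after 20 min compound exposure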
KCC2 secondary: KCC2 (human) modulation, secondary assay; shares compounds with KCC2 mod; HEK293-KCC2, thallium flux, FluoZin2 fluorescence; hits give high values; normalised thallium flux (F/F0 slope) at 10 µM; 3,700 tested, 15% active; AID 1713;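 active = thallium flux slope above the same plate's solvent-only control mean plus 3 SD; inconclusive = the two replicate wells disagree; inactive = no significant difference from solvent-only control wells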
KCC2 bumet counter: bumetanide-insensitive thallium flux in KCC2 cells with ouabain, counter-screen; shares compounds with KCC2 mod; HEK293-KCC2 + bumetanide/ouabain, thallium flux FluoZin2; hits give high values; normalized thallium flux at 10 µM; 3,700 tested, 49% active; AID 1714;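 active = thallium entry rate above the same plate's blocked-transporter control wells by more than 3 SD; inconclusive = the two repeat wells disagree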;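 also: raw slope of fluorescence over initial fluorescence between 10 and 20 s after thallium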
KCC2 secondary2: KCC2 (human) modulation, second secondary assay. shares compounds with KCC2 mod. HEK293-KCC2, thallium flux FluoZin2 fluorescence; actives lie on both sides; F/F0 rise rate, 10–20 s post-thallium. normalized thallium flux at 10 µM. 3,700 tested, 23% active;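 active = thallium flux slope more than 3 SD above or below the plate's solvent-only control mean, mostly below; inconclusive = the two repeat wells disagreed; inactive = no significant shift from solvent-only controls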;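 also: raw slope with 0.1% DMSO as baseline and bumetanide as block control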
HEK counter1: parental HEK flux effect, counter-screen | shares compounds with KCC2 mod | HEK293 parental cells, thallium flux FluoZin2, ouabain; baseline-ratio fluorescence slope, 10–20 s after thallium | thallium flux rate (normalised fluorescence) at 10 µM | 3,700 tested, 46% active | AID 1716;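 active = thallium flux rate significantly above the same plate's solvent-only control wells, beyond their mean plus 3 SD; inconclusive = the two replicate wells gave conflicting results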
KCC2 ouabain: KCC2 (human) modulation, ouabain retest; raw Tl+ flux slope (below DMSO = inhibition, above = activation) at 10 µM; shares compounds with KCC2 mod; 3,700 tested, 48% active; HEK293-KCC2, thallium flux FluoZin2 fluorescence; bidirectional: low = inhibitor, high = activator; AID 1717;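 active = thallium flux slope beyond 3 SD from same-plate DMSO control mean in most replicates, usually higher, sometimes lower; inconclusive = repeat tests gave conflicting results; inactive = no significant difference from controls in most replicates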;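 also: slope of initial-normalized fluorescence between seconds 10 and 20 after thallium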
HEK293 Tl flux2: counter-screen for KCC2 modulators: effect in parental HEK293 cells | thallium flux FluoZin-2 fluorescence slope | AID 1718 | 3,700 tested, 33% active | thallium flux slope at 10 µM | shares compounds with KCC2 mod;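 active = thallium flux slope above the same plate's solvent-control mean plus 3 SD in both duplicate wells; inconclusive = duplicate wells that disagreed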;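 also: run without ouabain in cells lacking the KCC2 cotransporter; slope of fluorescence scaled to its starting value between 10 and 20 s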
* = called active by the depositor; i = inactive; ? = inconclusive; . = no result given.

SMILES | KCNQ1 pot | KCNK3 inh | KCC2 mod | hERG protect | KCNK9 inh | KCNQ1 block | KCC2 secondary | KCC2 bumet counter | KCC2 secondary2 | HEK counter1 | KCC2 ouabain | HEK293 Tl flux2
Cc1ccc(NC(=O)CCC(=O)c2ccc(F)cc2)cc1Cl | i | i | -1.5 | -10 | i | i | . | . | . | . | . | .
O=C(NC(Cc1ccccc1)C(=O)OCC(=O)N1CCc2ccccc21)c1ccco1 (stereo not drawn) | i | i | -3.7* | -12 | i | i | 0.015 | 0.005 | 0.022* | 0.007 | 0.015 | 0.0097
CNC(=S)Nc1ccc(C)c(NC(=S)NC)c1 | i | i | 0.58 | -5 | i | i | . | . | . | . | . | .
O=C(O)c1ccc(N2CC3CC(C2)c2cccc(=O)n2C3)c(NC(=S)Nc2ccc(Cl)cc2Cl)c1 (stereo not drawn) | i | i | 15* | 0 | i | i | 0.011 | 0.015* | 0.035 | ? | ? | 0.013
Cc1ccnc(NC(=S)NC(=O)c2ccco2)c1 | i | i | 7.5* | -3 | i | i | 0.015* | 0.057* | 0.033 | 0.02* | 0.046* | 0.013*
O=C(c1ccc(O)cc1)c1ccc(C(=O)c2ccc(O)cc2)cc1 | i | i | 0.72 | -9 | i | i | 0.0081 | 0.0074 | 0.027 | 0.0069 | 0.019 | 0.0094
Cc1onc(-c2ccccc2)c1C(=O)O/N=C(\N)c1ccc([N+](=O)[O-])o1 | i | i | . | -2 | i | i | . | . | . | . | . | .
Cc1cc(C)c(S(=O)(=O)N2CCOCC2)c(C)c1N(C)S(=O)(=O)c1ccccc1 | i | i | . | -16 | i | i | . | . | . | . | . | .
CCOc1ccc(C(CC(=O)O)NC(=O)C(Sc2ccccc2)c2ccccc2)cc1 (stereo not drawn) | i | i | -4* | -13 | i | i | 0.0068 | ? | 0.023* | 0.0084 | ? | 0.012
CSC1=NCCN1C(=O)c1cccs1 | i | i | -0.42 | -8 | i | i | . | . | . | . | . | .
CCOC(=O)c1sc(-c2ccc(Cl)cc2)nc1O | i | i | 15* | -4 | i | i | 0.0096 | 0.022* | 0.032 | 0.011* | 0.024 | ?
Cn1c(CSc2nc3ccccc3s2)nnc1SCC(=O)NCc1ccccn1 | i | i | -4* | 1 | i | i | 0.0069 | 0.0044 | 0.03 | 0.0074 | ? | 0.0095
N#Cc1ccccc1NC(=O)CSc1nccn1CCc1ccccc1 | i | i | -4* | -8 | i | i | 0.0068 | 0.005 | 0.025* | 0.0073 | 0.014* | 0.01
CCOc1ccc(-c2nc(-c3cccs3)c(CC(=O)O)s2)cc1OC | i | i | -3.1* | -11 | i | i | 0.017 | 0.0058* | 0.029 | 0.0072 | 0.015 | 0.01
Cc1nnc(NC(=O)c2ccc3ccccc3c2)o1 | . | i | . | . | . | . | 0.012* | 0.016* | 0.03 | 0.011* | 0.026* | 0.01
CCC(=O)Nc1cccc(C2=NOC3(C2)C[C@@H](C(N)=O)N(C(=O)CC)C3)c1 (stereo partly drawn) | i | i | 0.18 | -12 | i | i | . | . | . | . | . | .
COC(=O)CSc1nc2cc(Cl)ccc2c(=O)n1C1CCCC1 | i | i | -0.44 | -16 | i | i | . | . | . | . | . | .
Cc1cc(Cl)ccc1Oc1ncc(CN2CCN(c3ccccc3)CC2)s1 | i | i | 0.47 | -1 | i | i | . | . | . | . | . | .
CCCCN1C(=O)C(=O)N(CC(=O)Nc2ccc(OC(F)(F)F)cc2)C1=O | . | i | . | . | . | . | . | . | . | . | . | .
CC(=O)OCC1OC(c2ccccc2)C(OC(C)=O)C(OC(C)=O)C1OC(C)=O (stereo not drawn) | i | i | 4.3* | -10 | i | i | 0.0064 | 0.005 | ? | 0.0071 | 0.018 | 0.01
O=[N+]([O-])c1ccc(O)c(/C=N/n2cnc3ccccc32)c1 | i | i | -4.5* | -12 | i | i | 0.0055 | 0.0049 | 0.021* | 0.0061* | 0.013* | ?
CCN1CCN(c2nc(C)c3c(n2)CCCC3=O)CC1 | i | i | -0.11 | -12 | i | i | . | . | . | . | . | .
COc1cc(/C=C2\C(=O)NN(c3ccccc3)C2=O)cc([N+](=O)[O-])c1O | i | i | . | -8 | i | i | . | . | . | . | . | .
CCCCNC(=S)N/N=C/c1sccc1C | i | i | 10* | -6 | i | i | 0.01 | 0.017* | 0.034 | 0.019* | ? | ?
COc1ccccc1-c1ccc(=O)n(CC(=O)NCc2ccc3c(c2)OCO3)n1 | i | i | -3.7* | -10 | i | i | 0.0077 | 0.0092* | 0.032 | ? | 0.016* | 0.011
SMILES | KCNQ1 pot | KCNK3 inh | KCC2 mod | hERG protect | KCNK9 inh | KCNQ1 block | KCC2 secondary | KCC2 bumet counter | KCC2 secondary2 | HEK counter1 | KCC2 ouabain | HEK293 Tl flux2
Cn1cnnc1SCC(=O)N/N=C/c1ccc(OCC(N)=O)cc1 | i | i | 0.69 | -10 | i | i | . | . | . | . | . | .
O=C(OCn1ncc(Cl)c(Cl)c1=O)c1ccccc1Cl | i | i | -4.3* | -23 | i | i | 0.0085 | 0.0066 | 0.032 | ? | 0.015* | 0.011
O=C(Cn1c(=O)sc2ccccc21)Nc1ccccc1 | i | i | 6.7* | -7 | i | i | 0.0064 | 0.0044 | 0.033 | 0.0078 | 0.02 | 0.01
Cc1ccc(S(=O)(=O)NN2C(=O)/C(=C/c3cccs3)SC2=S)cc1 | i | i | 27* | -6 | i | i | 0.0062 | 0.053* | 0.05* | 0.045* | 0.051* | 0.043*
CC1CCc2c(sc(NC(=O)c3ccc(-c4ccccc4[N+](=O)[O-])o3)c2C#N)C1 (stereo not drawn) | i | i | 0.046 | -3 | i | i | . | . | . | . | . | .
CC(C)CNC(CC(=O)O)c1ccccc1 (stereo not drawn) | i | i | 0.11 | -8 | i | i | . | . | . | . | . | .
